According to ChEMBL document CHEMBL3232705, “Discovery of isoquinolinone indole acetic acids as antagonists of chemoattractant receptor homologous molecule expressed on Th2 cells (CRTH2) for the treatment of allergic inflammatory diseases” (J Med Chem, 2014):
Activity calls are given as the source filed them. The calls are words filed in the database; no cut-off is given here.

Legend:
[1] = molecular target: T1, Prostaglandin D2 receptor 2 (Homo sapiens, UniProt Q9Y5Y4); experiment: Binding affinity to human CRTH2 receptor
T1 sequence (Q9Y5Y4 whole entry): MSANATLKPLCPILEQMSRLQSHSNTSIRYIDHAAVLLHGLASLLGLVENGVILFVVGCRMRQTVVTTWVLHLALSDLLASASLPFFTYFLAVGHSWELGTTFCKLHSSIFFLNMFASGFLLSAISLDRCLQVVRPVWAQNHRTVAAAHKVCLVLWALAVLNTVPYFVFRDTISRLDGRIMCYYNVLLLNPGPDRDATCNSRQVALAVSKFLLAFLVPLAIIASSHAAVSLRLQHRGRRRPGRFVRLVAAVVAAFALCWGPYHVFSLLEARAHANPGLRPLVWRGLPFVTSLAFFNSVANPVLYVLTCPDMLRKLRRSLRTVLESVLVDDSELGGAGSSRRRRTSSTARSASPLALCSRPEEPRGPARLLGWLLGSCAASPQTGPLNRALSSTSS
Summary of the method: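 Competitive binding assay at human CRTH2, measuring displacement of tritium-labeled PGD2 by test compound; IC50 derived.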

Ovis aries [2] = experiment: Inhibition of Ascaris-induced airway bronchoconstriction in sheep assessed as inhibition of early phase allergic airway bronchoconstriction at 1 mg/kg, iv qd for 7 days; type: functional, organism-based; parameters: dose 1 mg/kg
Summary of the method: (§1)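 Sheep given 1 mg/kg iv once daily for 7 days before Ascaris suum allergen challenge. Early and late responses read as airway resistance above baseline, compared with each animal's historical untreated values. After the AHR measurement, three bronchi per sheep were lavaged for cell counts.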

[3] = molecular target: Voltage-gated inwardly rectifying potassium channel KCNH2 (Homo sapiens, UniProt Q12809); experiment: Inhibition of human ERG channel at 33 uM
Sequence of Voltage-gated inwardly rectifying potassium channel KCNH2 (Q12809 whole entry): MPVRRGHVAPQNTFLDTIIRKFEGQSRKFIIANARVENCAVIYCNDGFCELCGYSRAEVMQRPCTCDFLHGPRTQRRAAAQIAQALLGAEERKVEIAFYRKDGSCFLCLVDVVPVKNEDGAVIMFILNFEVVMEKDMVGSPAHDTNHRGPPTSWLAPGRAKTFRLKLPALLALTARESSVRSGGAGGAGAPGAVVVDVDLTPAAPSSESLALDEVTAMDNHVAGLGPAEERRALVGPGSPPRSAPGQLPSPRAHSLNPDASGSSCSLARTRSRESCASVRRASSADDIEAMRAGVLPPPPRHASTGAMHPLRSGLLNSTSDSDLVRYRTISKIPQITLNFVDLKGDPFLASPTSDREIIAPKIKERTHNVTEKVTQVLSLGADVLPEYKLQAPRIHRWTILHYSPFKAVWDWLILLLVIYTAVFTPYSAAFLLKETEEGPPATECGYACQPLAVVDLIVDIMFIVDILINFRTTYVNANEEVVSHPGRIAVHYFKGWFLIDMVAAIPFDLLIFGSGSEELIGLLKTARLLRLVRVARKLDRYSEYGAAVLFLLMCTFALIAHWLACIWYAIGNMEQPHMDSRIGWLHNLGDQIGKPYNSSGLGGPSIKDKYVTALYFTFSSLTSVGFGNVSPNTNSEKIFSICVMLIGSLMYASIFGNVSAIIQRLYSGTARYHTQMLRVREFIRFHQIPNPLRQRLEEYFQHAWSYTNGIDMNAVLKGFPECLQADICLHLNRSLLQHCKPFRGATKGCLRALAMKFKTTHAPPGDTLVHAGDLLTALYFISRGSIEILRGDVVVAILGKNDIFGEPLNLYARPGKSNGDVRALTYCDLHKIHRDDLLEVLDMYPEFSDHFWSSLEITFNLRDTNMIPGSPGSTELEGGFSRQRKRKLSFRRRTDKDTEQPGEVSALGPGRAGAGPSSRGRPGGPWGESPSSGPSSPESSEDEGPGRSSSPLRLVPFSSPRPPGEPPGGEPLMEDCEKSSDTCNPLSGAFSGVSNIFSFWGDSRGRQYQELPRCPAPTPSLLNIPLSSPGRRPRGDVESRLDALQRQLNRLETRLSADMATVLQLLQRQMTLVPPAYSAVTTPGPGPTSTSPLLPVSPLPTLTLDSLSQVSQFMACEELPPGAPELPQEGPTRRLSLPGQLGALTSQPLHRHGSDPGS

[4] = Clearance in dog at 2 mg/kg, iv; type: ADME, organism-based, Canis lupus familiaris; parameters: dose 2 mg/kg, route intravenous; conditions: in vivo
Summary of the method: (§2)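 Single intravenous dose of 2 mg/kg and single oral dose of 10 mg/kg, given separately, in rat, dog and monkey. Clearance and half-life taken from the iv arm; Cmax from the oral arm.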

[5] = Half life in dog at 2 mg/kg, iv; type: ADME, organism-based, Canis lupus familiaris; parameters: dose 2 mg/kg, route intravenous; conditions: in vivo; summary of the method: as §2
Cytochrome P450 2C9 = Cytochrome P450 2C9 (Homo sapiens, UniProt P11712); experiment: Inhibition of CYP2C9 (unknown origin); type: ADME
Sequence of Cytochrome P450 2C9 (P11712 whole entry): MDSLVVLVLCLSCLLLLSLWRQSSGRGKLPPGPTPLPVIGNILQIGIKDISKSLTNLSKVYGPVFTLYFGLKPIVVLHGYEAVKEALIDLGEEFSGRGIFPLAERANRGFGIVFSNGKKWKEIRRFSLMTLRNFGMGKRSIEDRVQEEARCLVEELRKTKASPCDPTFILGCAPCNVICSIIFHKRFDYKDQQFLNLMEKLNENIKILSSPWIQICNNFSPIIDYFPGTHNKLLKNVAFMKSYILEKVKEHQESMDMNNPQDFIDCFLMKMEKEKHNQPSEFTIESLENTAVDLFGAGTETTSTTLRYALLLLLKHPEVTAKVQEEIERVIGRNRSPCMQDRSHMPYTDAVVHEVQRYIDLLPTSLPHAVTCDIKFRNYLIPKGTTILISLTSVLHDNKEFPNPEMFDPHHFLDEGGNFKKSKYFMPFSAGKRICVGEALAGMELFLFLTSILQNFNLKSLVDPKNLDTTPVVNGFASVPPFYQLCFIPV

Ovis aries [6] = experiment: Inhibition of Ascaris-induced airway bronchoconstriction in sheep assessed as inhibition of late phase allergic airway bronchoconstriction at 1 mg/kg, iv qd for 7 days; type: functional, organism-based; parameters: dose 1 mg/kg; summary of the method: as §1
Cytochrome P450 2C19 = Cytochrome P450 2C19 (Homo sapiens, UniProt P33261); experiment: Inhibition of CYP2C19 (unknown origin); type: ADME
Sequence of Cytochrome P450 2C19 (P33261 whole entry): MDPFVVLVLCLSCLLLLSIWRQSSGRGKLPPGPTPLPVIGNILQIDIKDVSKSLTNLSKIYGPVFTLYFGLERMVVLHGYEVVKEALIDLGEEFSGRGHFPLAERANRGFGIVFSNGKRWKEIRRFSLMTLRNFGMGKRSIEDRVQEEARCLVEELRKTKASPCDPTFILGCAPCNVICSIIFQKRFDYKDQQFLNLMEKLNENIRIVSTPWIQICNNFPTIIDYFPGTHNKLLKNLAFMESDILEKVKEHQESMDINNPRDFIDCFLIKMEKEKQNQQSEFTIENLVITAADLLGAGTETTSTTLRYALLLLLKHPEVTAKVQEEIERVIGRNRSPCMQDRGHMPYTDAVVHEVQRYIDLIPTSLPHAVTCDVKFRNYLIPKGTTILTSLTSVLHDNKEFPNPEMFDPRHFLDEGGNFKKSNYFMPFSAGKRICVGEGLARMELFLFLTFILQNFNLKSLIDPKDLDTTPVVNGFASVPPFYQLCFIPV

[7] = Permeability in human Caco2 cells at pH 6.5; conditions: Caco-2, pH 6.5
[8] = Volume of distribution at steady state in rat at 2 mg/kg, iv; type: ADME, organism-based; parameters: dose 2 mg/kg, route intravenous; conditions: in vivo, read-out: Vdss
[9] = Oral bioavailability in rat at 10 mg/kg; type: ADME, organism-based; conditions: in vivo
Mus musculus [10] = experiment: Antiallergic activity in house dust mite-induced allergic airway disease BALB/c mouse model assessed as reduction in macrophage level in bronchoalveolar lavage fluid at 40 mg/kg, po after 72 hrs of HDM challenge; type: functional, organism-based; parameters: dose 40 mg/kg; conditions: Lung
Summary of the method: (§3)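 BALB/c mice given house dust mite intratracheally via a catheter passed through the vocal cords. Test article 40 mg/kg orally once daily; dexamethasone 1 mg/kg ip once daily as reference. Total and differential BAL cells (eosinophils, macrophages, lymphocytes, neutrophils) counted 72 h after HDM challenge. Mean ± SEM, Mann–Whitney U test.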

Mus musculus [11] = experiment: Antiallergic activity in house dust mite-induced allergic airway disease BALB/c mouse model assessed as reduction in eosinophil level in bronchoalveolar lavage fluid at 40 mg/kg, po after 72 hrs of HDM challenge; type: functional, organism-based; parameters: dose 40 mg/kg; conditions: Lung; summary of the method: as §3
[12] = molecular target: T1, Prostaglandin D2 receptor 2; experiment: Antagonist activity at human recombinant CRTh2 expressed in CHO-K1 cells by cAMP TR FRET assay; type: functional, cell-based
Salmonella typhimurium = experiment: Genotoxicity in Salmonella typhimurium by AMES test; type: toxicity, organism-based; conditions: salmonella enterica subsp. enterica serovar typhimurium
Mus musculus [13] = experiment: Antiallergic inflammatory activity in oxazolone induced contact hypersensitivity mouse model assessed as reduction ear swelling at 3 mg/kg, po prior to oxazolone and 7 hrs post challenge measured after 24 hrs; type: functional
Summary of the method: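 Mice sensitized on the shaved abdomen with 2% oxazolone in ethanol one week before challenge. Dosed orally 1 h before the left ear was challenged with 10 μL of 2% oxazolone (ethanol on the right ear as control), then redosed 7 h after challenge. Ear thickness measured by micrometer; swelling taken as 24 h post-challenge minus pre-challenge thickness. Unpaired t test.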

Cytochrome P450 2B6 = molecular target: T2, Cytochrome P450 2B6 (Homo sapiens, UniProt P20813); experiment: Inhibition of CYP2B6 (unknown origin); type: ADME
T2 sequence (P20813 whole entry): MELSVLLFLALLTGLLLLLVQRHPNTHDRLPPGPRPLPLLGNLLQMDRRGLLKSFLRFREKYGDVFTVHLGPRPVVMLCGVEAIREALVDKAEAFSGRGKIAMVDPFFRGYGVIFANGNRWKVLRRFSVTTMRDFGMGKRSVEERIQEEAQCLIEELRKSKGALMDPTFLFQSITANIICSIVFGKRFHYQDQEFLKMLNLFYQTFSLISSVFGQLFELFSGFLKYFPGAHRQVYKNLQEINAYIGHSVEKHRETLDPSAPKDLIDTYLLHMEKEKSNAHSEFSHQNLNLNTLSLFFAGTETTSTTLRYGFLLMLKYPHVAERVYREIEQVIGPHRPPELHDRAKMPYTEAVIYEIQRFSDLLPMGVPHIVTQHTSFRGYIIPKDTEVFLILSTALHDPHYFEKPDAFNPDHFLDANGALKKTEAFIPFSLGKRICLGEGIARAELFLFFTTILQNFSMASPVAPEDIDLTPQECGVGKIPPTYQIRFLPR

Ovis aries [14] = experiment: Inhibition of Ascaris-induced airway bronchoconstriction in sheep assessed as inhibition of late phase allergic airway bronchoconstriction at 3 mg/kg, iv bid; type: functional, organism-based; parameters: dose 3 mg/kg
Cytochrome P450 1A2 = molecular target: T3, Cytochrome P450 1A2 (Homo sapiens, UniProt P05177); experiment: Inhibition of CYP1A2 (unknown origin); type: ADME
T3 sequence (P05177 whole entry): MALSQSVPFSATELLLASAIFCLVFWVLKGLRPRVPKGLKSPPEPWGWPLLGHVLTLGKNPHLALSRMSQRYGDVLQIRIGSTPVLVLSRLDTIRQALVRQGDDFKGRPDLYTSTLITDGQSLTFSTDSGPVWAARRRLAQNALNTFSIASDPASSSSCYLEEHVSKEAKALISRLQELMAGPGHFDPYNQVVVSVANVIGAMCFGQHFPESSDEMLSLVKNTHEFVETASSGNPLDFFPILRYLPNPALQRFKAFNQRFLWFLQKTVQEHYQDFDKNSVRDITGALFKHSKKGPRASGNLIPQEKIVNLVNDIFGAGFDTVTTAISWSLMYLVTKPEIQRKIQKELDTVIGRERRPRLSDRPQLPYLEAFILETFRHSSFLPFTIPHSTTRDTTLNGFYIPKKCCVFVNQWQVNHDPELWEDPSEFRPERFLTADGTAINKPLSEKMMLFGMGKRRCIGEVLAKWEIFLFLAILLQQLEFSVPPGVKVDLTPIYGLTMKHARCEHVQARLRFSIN

Mus musculus [15] = experiment: Antiallergic activity in house dust mite-induced allergic airway disease BALB/c mouse model assessed as reduction in neutrophil level in bronchoalveolar lavage fluid at 40 mg/kg, po after 72 hrs of HDM challenge; type: functional, organism-based; parameters: dose 40 mg/kg; conditions: Lung; summary of the method: as §3

IC50 [1]: 0.0014 µM
clearance [4]: 5.6 mL/min/kg
half-life [5]: 3.4 h
IC50 (Cytochrome P450 2C9): 55 µM
IC50 (Cytochrome P450 2C19): > 100 µM
Papp [7]: 2.7 ×10⁻⁶ cm/s
Vd [8]: 1.2 L/kg
bioavailability [9]: 20%
IC50 [12]: 0.006 µM
IC50 (Cytochrome P450 2B6): > 100 µM
IC50 (Cytochrome P450 1A2): > 100 µM
Compound: Cc1c(-c2cn(C(C)C)c(=O)c3ccccc23)c2cc(F)ccc2n1CC(=O)O
inhibition (Ovis aries [2]): Active
inhibition (INH) [3]: Not Active
inhibition (Ovis aries [6]): Active
inhibition (Mus musculus [10]): inactive
inhibition (Mus musculus [11]): Active
Activity (Salmonella typhimurium): Non-toxic
inhibition in vivo at 3 mg/kg (Mus musculus [13]): 50.5%
inhibition (Ovis aries [14]): Active
inhibition (Mus musculus [15]): Active
